Source: ChEMBL document CHEMBL1147007, “Optimization of 2-aminothiazole derivatives as CCR4 antagonists” (Bioorg Med Chem Lett, 2006)
pIC50: −log10 of the molar value.

Experiments:
[1] = target: T1, C-C chemokine receptor type 4 (Homo sapiens, UniProt P51679); experiment: Displacement of [125I]TARC from CCR4 expressed in human CEM cell line; assay type: cell-based, CCRF-CEM
T1 sequence (P51679 whole entry): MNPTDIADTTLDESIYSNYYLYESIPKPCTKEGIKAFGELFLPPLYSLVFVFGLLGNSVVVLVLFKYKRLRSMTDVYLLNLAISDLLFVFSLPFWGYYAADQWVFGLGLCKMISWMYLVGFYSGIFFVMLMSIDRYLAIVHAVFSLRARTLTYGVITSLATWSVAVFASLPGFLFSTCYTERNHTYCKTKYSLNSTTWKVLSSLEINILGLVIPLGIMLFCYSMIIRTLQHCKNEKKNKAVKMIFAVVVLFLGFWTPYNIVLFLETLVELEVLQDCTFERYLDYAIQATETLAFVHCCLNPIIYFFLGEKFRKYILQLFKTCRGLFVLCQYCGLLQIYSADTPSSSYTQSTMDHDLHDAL
In short: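 CEM cells at 5 · 10^6/mL in RPMI-1640 with 0.5% BSA, incubated with compound (diluted in DMSO) and [125I]TARC diluted to 100 pM in buffer, 2 h at room temperature. Bound ligand collected by filtration through GF/B filters and counted by scintillation. Values are means of three experiments (standard deviation ±30%).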

[2] = target: T1, C-C chemokine receptor type 4; experiment: Displacement of [125I]MDC from CCR4 expressed in human CEM cell line; assay type: cell-based, CCRF-CEM
[3] = Terminal half life in rat at 0.5 mg/kg, iv; assay type: ADME, organism-based; design: dose 0.5 mg/kg, route intravenous; conditions: in vivo
[4] = Clearance in rat at 0.5 mg/kg, iv; assay type: ADME, organism-based; design: dose 0.5 mg/kg, route intravenous; conditions: in vivo
[5] = Oral bioavailability in rat at 2 mg/kg, po; assay type: ADME, organism-based; conditions: in vivo
In short: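 Rats dosed by oral gavage at 2 mg/kg; oral bioavailability determined.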

## NCc1csc(Nc2cccc3ccccc23)n1
[1]
  pIC50: < 4.60

## Cn1ccc2c(Nc3nc(C(C)(C)C)cs3)cccc21
[1]
  pIC50: 7.43

## CC(C)(C)c1ccc(-c2csc(Nc3cccc4ccccc34)n2)cc1
[1]
  pIC50: 6.05

## CC(C)c1csc(Cc2cccc3ccccc23)n1
[1]
  pIC50: < 4.60

## CC(C)(C)c1csc(Nc2cccc3cccnc23)n1
[1]
  pIC50: < 4.60

## CC(C)(C)c1csc(Nc2ccccc2)n1
[1]
  pIC50: 5.35

## CC(C)c1ccccc1Nc1nc(C(C)(C)C)cs1
[1]
  pIC50: 6.36

## Cc1cccc(Nc2nc(C(C)(C)C)cs2)c1C
[1]
  pIC50: 6.59

## CC(C)(C)c1coc(Nc2cccc3ccccc23)n1
[1]
  pIC50: 7.10

## Cc1cccc(Nc2cc(CN(Cc3ccccc3C(F)(F)F)CC3CCCCC3)no2)c1C
[1]
  pIC50: 4.92

## CCNCc1csc(Nc2cccc3ccccc23)n1
[1]
  pIC50: 6.00

## CC(C)CN(Cc1csc(Nc2cccc3ccccc23)n1)CC(C)C
[1]
  pIC50: 7.35

## CC(C)(C)c1csc(Nc2cccc3[nH]ccc23)n1
[1]
  pIC50: 6.31

## CC(C)c1csc(Nc2cccc3ccccc23)n1
[1]
  pIC50: 6.77

## c1ccc2c(Nc3nc(CN(CC4CCCCC4)CC4CCCCC4)cs3)cccc2c1
[2]
  pIC50: 7.51
[1]
  pIC50: 7.74
[3]
  half-life: 3.6 h
[4]
  clearance: 17.8 mL/min/kg
[5]
  bioavailability: 63%

## Cc1cccc(Nc2cccc(CN(Cc3ccccc3C(F)(F)F)CC3CCCCC3)n2)c1C
[1]
  pIC50: 6.47

## Cc1csc(N(C)c2cccc3ccccc23)n1
[1]
  pIC50: < 4.60

## CC(C)(C)c1csc(Nc2cccc3ncccc23)n1
[1]
  pIC50: 6.52

## Cc1cccc(Nc2cc(CN(Cc3ccccc3C(F)(F)F)CC3CCCCC3)n[nH]2)c1C
[1]
  pIC50: < 4.60

## CC(C)(C)c1csc(Nc2cccc3c2CCCC3)n1
[1]
  pIC50: 6.68

## c1ccc(-c2csc(Nc3cccc4ccccc34)n2)cc1
[1]
  pIC50: 5.26

## CCn1ccc2c(Nc3nc(C(C)(C)C)cs3)cccc21
[1]
  pIC50: 6.68

## CC(C)(C)c1ccnc(Nc2cccc3ccccc23)n1
[1]
  pIC50: < 4.60

## FC(F)(F)c1ccccc1CN(Cc1csc(Nc2cccc3ccccc23)n1)CC1CCCCC1
[1]
  pIC50: 7.85

## CC(C)(C)c1csc(Nc2cccc3cnccc23)n1
[1]
  pIC50: 5.82

## CC(C)(C)c1csc(Nc2cccc3ccccc23)n1
[1]
  pIC50: 7.10

## Cc1cccc(Nc2cc(CN(Cc3ccccc3C(F)(F)F)CC3CCCCC3)nn2C)c1C
[1]
  pIC50: 6.43

## Cc1ccccc1Nc1nc(C(C)(C)C)cs1
[1]
  pIC50: 6.05

## Cc1csc(Nc2cccc3ccccc23)n1
[2]
  pIC50: 5.52
[1]
  pIC50: 5.77
[3]
  half-life: 0.4 h
[4]
  clearance: 70 mL/min/kg
[5]
  bioavailability: 2%

## CC(C)(C)Cc1csc(Nc2cccc3ccccc23)n1
[1]
  pIC50: 6.66

## Cc1cccc(Nc2nc(C(C)(C)C)cs2)c1
[1]
  pIC50: 5.70

## CCN(CC)Cc1csc(Nc2cccc3ccccc23)n1
[1]
  pIC50: 6.10
